CHO parental Ca = counter-screen for OX1R antagonists: effect in parental CHO cells | inhibition, % at 5.6 µM | 330,000 compounds, 0.63% hits | parental CHO-K1, ATP-induced calcium, Fluo-8 fluorescence;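 active = inhibition above that plate's mean sample inhibition plus 3 SD, cut at about 26% in these data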;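 note: 0% = ATP-challenged DMSO wells and 100% = DMSO wells without ATP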
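Material – parental CHO cells · Reagent – ATP stimulus · Compound – single nominal dose of 5.6 µM per compound · Detection – Fluo-8 fluorescence · Read-out basis – percent inhibition of calcium signal · Controls – ATP-challenged DMSO wells low, unchallenged DMSO wells high · Repeats – no replicates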
GPR7 antag = blocks human GPR7 receptor signaling; GPR7-expressing cells, fluorescence antagonist assay; inhibition, % at 4.4 µM; 290,000 compounds, 1.1% hits; in the data active = inhibition above about 16%, passing the limit was not always enough;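 note: cells stimulated with the agonist NPW; 0% = agonist with vehicle and 100% = vehicle without agonist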
Target sequence (P48145 whole entry, looked up): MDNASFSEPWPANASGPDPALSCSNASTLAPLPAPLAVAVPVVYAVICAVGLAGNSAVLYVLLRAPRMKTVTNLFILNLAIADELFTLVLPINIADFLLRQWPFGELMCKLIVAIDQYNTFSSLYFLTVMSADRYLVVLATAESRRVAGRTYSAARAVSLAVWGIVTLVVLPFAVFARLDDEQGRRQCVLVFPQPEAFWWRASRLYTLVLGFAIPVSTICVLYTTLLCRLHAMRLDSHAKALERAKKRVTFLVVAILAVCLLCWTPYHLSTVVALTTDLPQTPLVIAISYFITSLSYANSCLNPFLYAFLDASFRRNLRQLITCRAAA
OX1R antag-1 = antagonists of human orexin 1 receptor (OX1R). 330,000 compounds, 1.8% hits. inhibition, % at 6.6 µM. OX1R-expressing cells, FRET antagonist read-out. AID 485270; in the data active = inhibition mostly above about 38%, no sharp cut-off; inactive = mostly below about 40%;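 note: 0% = agonist challenge alone and 100% = reference antagonist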
TAAR1 antag = antagonists of human TAAR1. CHO RD-HGA16 TAAR1, Fluo-8 calcium fluorescence, antagonist. inhibition, % at 3 µM. 360,000 compounds, 1.5% hits. Q96RJ0;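 active = inhibition above a per-plate cutoff, the mean inhibition of test compounds on that plate plus 3 SD, cut at about 49% in these data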;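 note: 0% = DMSO plus EC80 beta-PEA response and 100% = DMSO alone without agonist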
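Test system: RD-HGA16 CHO cells with stable hTAAR1 and Gα16 / Probe or stimulus: EC80 β-phenethylamine stimulus / Times: seeding 17-24 h prior, 75-min 37 °C, 30-min RT dye loading / Detection: Fluo-8 calcium-sensitive fluorescence / Read-out basis: % inhibition scaled between DMSO and EC80 PEA controls / Repeats: singlicate, one well per test compound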
TAAR1 agonist = agonists of human TAAR1 | Q96RJ0 | CHO RD-HGA16 TAAR1, Fluo-8 calcium fluorescence; vehicle wells 0%, saturating PEA agonist 100% | activation, % at 3 µM | 360,000 compounds, 0.99% hits | AID 624467;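 active = activation above the mean activation of all test compounds in the run plus 3 SD, cut at about 38% in these data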
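test system = CHO RD-HGA16 cells carrying human TAAR1 plus Gα16 | schedule = 17-24 h seeding, 75 min 37 °C dye, 30 min RT | compound dosing = 3 µM single concentration | control set = DMSO and PEA EC100 | replicates = n 1 | signal = Fluo-8 fluorescence, 5 s baseline then 140 s kinetic read | measure = percent activation vs PEA EC100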
OX1R antag-2 = antagonists of human orexin 1 receptor | inhibition, % at 5 µM | 330,000 compounds, 0.43% hits | O43613 | AID 434989 | CHO/OX1R cells, Fluo-8 calcium fluorescence, orexin A;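 active = inhibition above its plate's threshold, mean inhibition of all tested compounds on the plate plus 3 SD, cut at about 37% in these data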;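 note: 0% = orexin A challenge wells and 100% = SB-334867-A antagonist wells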
Active calls of the source: *; . = no result shown. A selection: hits, their analogues and other compounds. The true share with any hit is near 4.6%.

SMILES | CHO parental Ca | GPR7 antag | OX1R antag-1 | TAAR1 antag | TAAR1 agonist | OX1R antag-2
O=C(NCc1ccccc1)[C@H]1CCCN1C(=O)[C@H]1CCCN1C(=O)c1cccs1 | . | . | . | -19 | 1 | .
CCOc1ccccc1NC(=O)N1CCc2ccccc2C1 | -21 | -7 | 29 | 4 | 41* | -29
CCOC(=O)CNC(=S)n1ncnc1N | 3 | 16* | 26 | -11 | 8 | -3
COc1ccc(CC(N)c2csc(NC(=O)Nc3ccc(OC)cc3)n2)cc1 (configuration not stated) | . | . | . | 26 | 25 | .
CCN(CC)c1ccc(NC(=O)Nc2ccc(C(C)=O)cc2)cc1 | 11 | -1 | 17 | 32 | 20 | -20
O=C(CSc1ccc(F)cc1)N1CCC(c2nc3ccccc3s2)CC1 | 2 | 5 | 15 | 52* | 14 | 18
COc1cccc(OC)c1OCCCOc1ccc([N+](=O)[O-])cc1Cl | -16 | 17* | 12 | 23 | 5 | -29
Cc1ccc(S(=O)(=O)NN=CC=CC=NNS(=O)(=O)c2ccc(C)cc2)cc1 | . | . | . | -4 | 0 | .
O=C(NC1CCCC1)C(c1cccs1)N(CC1CCCO1)C(=O)Cc1cccs1 (configuration not stated) | -20 | 18* | 22 | 12 | 3 | -8
Cc1ccc(NC2=C(NCCO)C(=O)c3ccccc3C2=O)cc1 | -11 | 6 | 56* | 2 | -1 | -12
CN(C(=O)COC(=O)CSc1ccc([N+](=O)[O-])cc1)c1ccccc1 | -12 | . | 8 | 51* | 1 | -13
c1ccc(-c2nc3nc4ccccc4nc3n2CC2CCCO2)cc1 (configuration not stated) | -12 | -14 | 24 | 51* | 22 | -18
CC1C(=O)N(Cc2cn(CCC3OCCCO3)nn2)CCS(=O)(=O)N1Cc1ccc(-c2ccc(F)nc2)cc1 (configuration not stated) | . | . | . | -12 | 1 | .
COc1cccc(NC(=O)Nc2cccn(Cc3ccc(C)cc3)c2=O)c1 | -11 | -5 | 29 | 1 | 3 | -6
CC1CCN(C(=O)CN(c2ccccc2)S(=O)(=O)N(C)C)CC1 | -24 | 21* | 13 | 18 | 6 | -31
CN(Cc1cnn(-c2ccccc2)c1)C(=O)c1cccc(S(=O)(=O)Nc2ccccc2F)c1 | . | . | . | 2 | 4 | .
COC(=O)C[C@H]1C=C[C@@H](NC(=O)Nc2c(C)noc2C)[C@@H](CO)O1 | . | . | . | -6 | 2 | .
O=C(NC1=C(NC2CCS(=O)(=O)C2)C(=O)c2ccccc2C1=O)c1ccccc1 (configuration not stated) | -28 | -15 | 73* | -9 | -1 | -11
N#C/C(=C(/O)CCl)c1nc(-c2ccccc2)cs1 | -22 | 19* | 20 | -6 | 3 | -12
CCN1C(=O)/C(=C2/C=CC=CN2C)SC1=S | 5 | 4 | 46* | -5 | 6 | 4
COc1ccccc1C(=O)Nc1nc(-c2ccc3c(c2)OCCO3)cs1 | -11 | -13 | 47* | 11 | 7 | -43
CCN1C(=O)C(CC(=O)Nc2ccc(OC)cc2)N(Cc2ccc(OC)c(OC)c2)C1=S (configuration not stated) | -16 | -9 | 2 | -29 | 9 | -24
CCOC(=O)c1sc(C)c2c(=O)n(CC)nnc12 | -9 | -1 | 63* | 5 | 11 | 7
Cc1nnc2n1N=CC=C(C(C)(C)C)S2 | 0 | 6 | 14 | 15 | 0 | 1
COc1ccc(Cn2nnnc2CN(Cc2cc3ccc(C)cc3[nH]c2=O)C2CCCC2)cc1 | -29 | 1 | 43* | 13 | 1 | -1
COc1ccccc1C(=O)N1CCC2CCNC2C1 (configuration not stated) | . | . | . | -5 | 1 | .

Screening results (PubChem)
